From ChEMBL document CHEMBL1124366, “Synthesis and biological properties of N63-carboxamides of teicoplanin antibiotics. Structure-activity relationships” (J Med Chem, 1989)
Converted amounts (≈) assume the structure as drawn.

Tests used:
Format in all cases: functional
Streptococcus pneumoniae = experiment: In vitro minimum inhibitory concentration against Streptococcus pneumoniae UC41
Staphylococcus aureus = experiment: In vitro minimum inhibitory concentration against Staphylococcus aureus Tour
[1] = system: Staphylococcus epidermidis; experiment: In vitro minimum inhibitory concentration against Staphylococcus epidermis ATCC 12228
Streptococcus pyogenes [2] = experiment: Subcutaneously administration into mice infected with Streptococcus pyogenes C 203; conditions: sc
Procedure, shortened: (§1)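 Mice (five per treatment group, five groups) infected intraperitoneally with about 10⁵ cells of Strep. pyogenes C 203, about 100× the LD50. ED50 (mg/kg) was calculated from the percentage of mice surviving at each dose on day 7.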

Streptococcus pyogenes [3] = experiment: In vivo effective dose given perorally to mice infected with Streptococcus pyogenes C 203; conditions: po; procedure, shortened: as §1
[4] = system: Staphylococcus haemolyticus; experiment: In vitro minimum inhibitory concentration against Staphylococcus hemolyticus 602 cell line; conditions: strain 602
Enterococcus faecalis = experiment: In vitro minimum inhibitory concentration against Streptococcus faecalis ATCC 7080
Streptococcus pyogenes [5] = experiment: In vitro minimum inhibitory concentration against Streptococcus pyogenes C 203

Structure (SMILES)	MIC (Streptococcus pneumoniae)	MIC (Staphylococcus aureus)	MIC [1]	ED50 (Streptococcus pyogenes [2])	ED50 (Streptococcus pyogenes [3])	MIC [4]	MIC (Enterococcus faecalis)	MIC (Streptococcus pyogenes [5])
CNCCN(C)C(=O)[C@H]1NC(=O)[C@H]2NC(=O)[C@H](NC(=O)[C@@H]3NC(=O)[C@H]4NC(=O)[C@@H](Cc5ccc(c(Cl)c5)Oc5cc3cc(c5O[C@@H]3O[C@@H](CO)[C@@H](O)[C@H](O)[C@@H]3NC(=O)CCCCCCC(C)C)Oc3ccc(cc3Cl)[C@H]2O[C@@H]2O[C@@H](CO)[C@@H](O)[C@H](O)[C@@H]2NC(C)=O)NC(=O)[C@H](N)c2ccc(O)c(c2)Oc2cc(O)cc4c2)c2ccc(O)c(c2)-c2c(O[C@H]3O[C@H](CO)[C@@H](O)[C@@H](O)[C@@H]3O)cc(O)cc21	0.12 µg/mL (≈ 0.0615 µM)	0.12 µg/mL (≈ 0.0615 µM)	0.06 µg/mL (≈ 0.0308 µM)	0.1 mg/kg	72 mg/kg	1 µg/mL (≈ 0.513 µM)	0.12 µg/mL (≈ 0.0615 µM)	0.06 µg/mL (≈ 0.0308 µM)
CC(=O)N[C@@H]1[C@H](O[C@@H]2c3ccc(c(Cl)c3)Oc3cc4cc(c3O[C@@H]3O[C@@H](CO)[C@@H](O)[C@H](O)[C@@H]3NC(=O)CCCCCCC(C)C)Oc3ccc(cc3Cl)C[C@H]3NC(=O)[C@H](N)c5ccc(O)c(c5)Oc5cc(O)cc(c5)[C@H](NC3=O)C(=O)N[C@H]4C(=O)N[C@H]3C(=O)N[C@@H]2C(=O)N[C@H](C(=O)NCCCCCN(C)C)c2cc(O)cc(O[C@H]4O[C@H](CO)[C@@H](O)[C@@H](O)[C@@H]4O)c2-c2cc3ccc2O)O[C@@H](CO)[C@@H](O)[C@@H]1O	0.06 µg/mL (≈ 0.0301 µM)	0.12 µg/mL (≈ 0.0602 µM)	0.12 µg/mL (≈ 0.0602 µM)	0.12 mg/kg	112 mg/kg	0.5 µg/mL (≈ 0.251 µM)	0.12 µg/mL (≈ 0.0602 µM)	0.06 µg/mL (≈ 0.0301 µM)
CCN(CC)CCCNC(=O)[C@H]1NC(=O)[C@H]2NC(=O)[C@H](NC(=O)[C@@H]3NC(=O)[C@H]4NC(=O)[C@@H](Cc5ccc(c(Cl)c5)Oc5cc3cc(c5O[C@@H]3O[C@@H](CO)[C@@H](O)[C@H](O)[C@@H]3NC(=O)CCCCCCC(C)C)Oc3ccc(cc3Cl)[C@H]2O[C@@H]2O[C@@H](CO)[C@@H](O)[C@H](O)[C@@H]2NC(C)=O)NC(=O)[C@H](N)c2ccc(O)c(c2)Oc2cc(O)cc4c2)c2ccc(O)c(c2)-c2c(O[C@H]3O[C@H](CO)[C@@H](O)[C@@H](O)[C@@H]3O)cc(O)cc21	0.06 µg/mL (≈ 0.0301 µM)	0.12 µg/mL (≈ 0.0602 µM)	0.12 µg/mL (≈ 0.0602 µM)	0.05 mg/kg	90 mg/kg	0.12 µg/mL (≈ 0.0602 µM)	0.12 µg/mL (≈ 0.0602 µM)	0.06 µg/mL (≈ 0.0301 µM)
CCNCCNC(=O)[C@H]1NC(=O)[C@H]2NC(=O)[C@H](NC(=O)[C@@H]3NC(=O)[C@H]4NC(=O)[C@@H](Cc5ccc(c(Cl)c5)Oc5cc3cc(c5O[C@@H]3O[C@@H](CO)[C@@H](O)[C@H](O)[C@@H]3NC(=O)CCCCCCC(C)C)Oc3ccc(cc3Cl)[C@H]2O[C@@H]2O[C@@H](CO)[C@@H](O)[C@H](O)[C@@H]2NC(C)=O)NC(=O)[C@H](N)c2ccc(O)c(c2)Oc2cc(O)cc4c2)c2ccc(O)c(c2)-c2c(O[C@H]3O[C@H](CO)[C@@H](O)[C@@H](O)[C@@H]3O)cc(O)cc21	0.12 µg/mL (≈ 0.0615 µM)	0.12 µg/mL (≈ 0.0615 µM)	0.06 µg/mL (≈ 0.0308 µM)	0.18 mg/kg	300 mg/kg	0.12 µg/mL (≈ 0.0615 µM)	0.12 µg/mL (≈ 0.0615 µM)	0.06 µg/mL (≈ 0.0308 µM)
CC(=O)N[C@@H]1[C@H](O[C@@H]2c3ccc(c(Cl)c3)Oc3cc4cc(c3O[C@@H]3O[C@@H](CO)[C@@H](O)[C@H](O)[C@@H]3NC(=O)CCCCCCC(C)C)Oc3ccc(cc3Cl)C[C@H]3NC(=O)[C@H](N)c5ccc(O)c(c5)Oc5cc(O)cc(c5)[C@H](NC3=O)C(=O)N[C@H]4C(=O)N[C@H]3C(=O)N[C@@H]2C(=O)N[C@H](C(=O)NCCCCN(C)C)c2cc(O)cc(O[C@H]4O[C@H](CO)[C@@H](O)[C@@H](O)[C@@H]4O)c2-c2cc3ccc2O)O[C@@H](CO)[C@@H](O)[C@@H]1O	0.12 µg/mL (≈ 0.0607 µM)	0.12 µg/mL (≈ 0.0607 µM)	0.06 µg/mL (≈ 0.0303 µM)	0.1 mg/kg	90 mg/kg	0.25 µg/mL (≈ 0.126 µM)	0.12 µg/mL (≈ 0.0607 µM)	0.06 µg/mL (≈ 0.0303 µM)
CC(=O)N[C@@H]1[C@H](O[C@@H]2c3ccc(c(Cl)c3)Oc3cc4cc(c3O[C@@H]3O[C@@H](CO)[C@@H](O)[C@H](O)[C@@H]3NC(=O)CCCCCCC(C)C)Oc3ccc(cc3Cl)C[C@H]3NC(=O)[C@H](N)c5ccc(O)c(c5)Oc5cc(O)cc(c5)[C@H](NC3=O)C(=O)N[C@H]4C(=O)N[C@H]3C(=O)N[C@@H]2C(=O)N[C@H](C(=O)NCCN(C)C)c2cc(O)cc(O[C@H]4O[C@H](CO)[C@@H](O)[C@@H](O)[C@@H]4O)c2-c2cc3ccc2O)O[C@@H](CO)[C@@H](O)[C@@H]1O	0.06 µg/mL (≈ 0.0308 µM)	0.12 µg/mL (≈ 0.0615 µM)	0.06 µg/mL (≈ 0.0308 µM)	0.09 mg/kg	140 mg/kg	0.12 µg/mL (≈ 0.0615 µM)	0.12 µg/mL (≈ 0.0615 µM)	0.06 µg/mL (≈ 0.0308 µM)
CC(=O)N[C@@H]1[C@H](O[C@@H]2c3ccc(c(Cl)c3)Oc3cc4cc(c3O[C@@H]3O[C@@H](CO)[C@@H](O)[C@H](O)[C@@H]3NC(=O)CCCCCCC(C)C)Oc3ccc(cc3Cl)C[C@H]3NC(=O)[C@H](N)c5ccc(O)c(c5)Oc5cc(O)cc(c5)[C@H](NC3=O)C(=O)N[C@H]4C(=O)N[C@H]3C(=O)N[C@@H]2C(=O)N[C@H](C(=O)NCCN)c2cc(O)cc(O[C@H]4O[C@H](CO)[C@@H](O)[C@@H](O)[C@@H]4O)c2-c2cc3ccc2O)O[C@@H](CO)[C@@H](O)[C@@H]1O	0.12 µg/mL (≈ 0.0624 µM)	0.12 µg/mL (≈ 0.0624 µM)	0.06 µg/mL (≈ 0.0312 µM)	0.18 mg/kg	139 mg/kg	0.12 µg/mL (≈ 0.0624 µM)	0.12 µg/mL (≈ 0.0624 µM)	0.06 µg/mL (≈ 0.0312 µM)
CC(=O)N[C@@H]1[C@H](O[C@@H]2c3ccc(c(Cl)c3)Oc3cc4cc(c3O[C@@H]3O[C@@H](CO)[C@@H](O)[C@H](O)[C@@H]3NC(=O)CCCCCCC(C)C)Oc3ccc(cc3Cl)C[C@H]3NC(=O)[C@H](N)c5ccc(O)c(c5)Oc5cc(O)cc(c5)[C@H](NC3=O)C(=O)N[C@H]4C(=O)N[C@H]3C(=O)N[C@@H]2C(=O)N[C@H](C(=O)NCCCN2CCOCC2)c2cc(O)cc(O[C@H]4O[C@H](CO)[C@@H](O)[C@@H](O)[C@@H]4O)c2-c2cc3ccc2O)O[C@@H](CO)[C@@H](O)[C@@H]1O	0.06 µg/mL (≈ 0.0299 µM)	0.12 µg/mL (≈ 0.0598 µM)	0.12 µg/mL (≈ 0.0598 µM)	0.18 mg/kg	> 300 mg/kg	0.5 µg/mL (≈ 0.249 µM)	0.12 µg/mL (≈ 0.0598 µM)	0.06 µg/mL (≈ 0.0299 µM)
CCCCC/C=C/CCC(=O)N[C@@H]1[C@H](Oc2c3cc4cc2Oc2ccc(cc2Cl)[C@@H](O[C@@H]2O[C@@H](CO)[C@@H](O)[C@H](O)[C@@H]2NC(C)=O)[C@@H]2NC(=O)[C@H](NC(=O)[C@@H]4NC(=O)[C@H]4NC(=O)[C@@H](Cc5ccc(c(Cl)c5)O3)NC(=O)[C@H](N)c3ccc(O)c(c3)Oc3cc(O)cc4c3)c3ccc(O)c(c3)-c3c(O[C@H]4O[C@H](CO)[C@@H](O)[C@@H](O)[C@@H]4O)cc(O)cc3[C@@H](C(=O)NC3CCNCC3)NC2=O)O[C@@H](CO)[C@@H](O)[C@@H]1O	0.06 µg/mL (≈ 0.0306 µM)	0.12 µg/mL (≈ 0.0612 µM)	0.12 µg/mL (≈ 0.0612 µM)	0.08 mg/kg	89.6 mg/kg	1 µg/mL (≈ 0.51 µM)	0.12 µg/mL (≈ 0.0612 µM)	0.06 µg/mL (≈ 0.0306 µM)
CCNCCCNC(=O)[C@H]1NC(=O)[C@H]2NC(=O)[C@H](NC(=O)[C@@H]3NC(=O)[C@H]4NC(=O)[C@@H](Cc5ccc(c(Cl)c5)Oc5cc3cc(c5O[C@@H]3O[C@@H](CO)[C@@H](O)[C@H](O)[C@@H]3NC(=O)CCCCCCC(C)C)Oc3ccc(cc3Cl)[C@H]2O[C@@H]2O[C@@H](CO)[C@@H](O)[C@H](O)[C@@H]2NC(C)=O)NC(=O)[C@H](N)c2ccc(O)c(c2)Oc2cc(O)cc4c2)c2ccc(O)c(c2)-c2c(O[C@H]3O[C@H](CO)[C@@H](O)[C@@H](O)[C@@H]3O)cc(O)cc21	0.12 µg/mL (≈ 0.0611 µM)	0.12 µg/mL (≈ 0.0611 µM)	0.06 µg/mL (≈ 0.0306 µM)	0.1 mg/kg	112 mg/kg	0.12 µg/mL (≈ 0.0611 µM)	0.12 µg/mL (≈ 0.0611 µM)	0.06 µg/mL (≈ 0.0306 µM)
CC(=O)N[C@@H]1[C@H](O[C@@H]2c3ccc(c(Cl)c3)Oc3cc4cc(c3O[C@@H]3O[C@@H](CO)[C@@H](O)[C@H](O)[C@@H]3NC(=O)CCCCCCC(C)C)Oc3ccc(cc3Cl)C[C@H]3NC(=O)[C@H](N)c5ccc(O)c(c5)Oc5cc(O)cc(c5)[C@H](NC3=O)C(=O)N[C@H]4C(=O)N[C@H]3C(=O)N[C@@H]2C(=O)N[C@H](C(=O)N(C)CCN(C)C)c2cc(O)cc(O[C@H]4O[C@H](CO)[C@@H](O)[C@@H](O)[C@@H]4O)c2-c2cc3ccc2O)O[C@@H](CO)[C@@H](O)[C@@H]1O	0.06 µg/mL (≈ 0.0306 µM)	0.12 µg/mL (≈ 0.0611 µM)	0.06 µg/mL (≈ 0.0306 µM)	0.15 mg/kg	90 mg/kg	0.25 µg/mL (≈ 0.127 µM)	0.06 µg/mL (≈ 0.0306 µM)	0.06 µg/mL (≈ 0.0306 µM)
